Measured values from ChEMBL document CHEMBL1155193, “Acyloxymethyl esterification of nodularin-R and microcystin-LA produces inactive protoxins that become reactivated and produce apoptosis inside intact cells” (J Med Chem, 2009).
Active and inactive are the calls of the source. No cut-off for these calls is given here. Starred links: 1 amine or outer side, 2 acyl side, 3 side chain; linkers in the order of their positions; H or OH if unused. Positions of bridges follow the written chain, without caps; N, C: chain ends. Non-standard residues stand in square brackets, D forms with d. Residues, ends and D or L forms follow the SMILES beside them. Adda = CO[C@@H](Cc1ccccc1)[C@@H](C)/C=C(C)/C=C/[C@H](N[*:1])[C@H](C)C(=O)[*:2]; X1 = CC(C)C[C@H](N[*:1])C(=O)C[C@@H](C(=O)O)[C@H](C)C(=O)[*:2]; dAsp(3S-Me) = C[C@H](C(=O)[*:3])[C@@H](N[*:1])C(=O)[*:2]; d(γGlu) = O=C(O)[C@@H](CCC(=O)[*:2])N[*:1]; NMeDha = C=C(NC)C(=O)O

Experiments:
[1] = Lipophilicity, logD at pI; type: physicochemical; conditions: octanol/water
Outline: (§1)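 In silico estimate under a standard ionic condition (0.1 M Cl⁻, 0.1 M Na⁺/K⁺) at pI and at pH 7.4. pKa was estimated in macro mode at 310 K.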

[2] = test system: NIH3T3; assay: Induction of apoptosis in Swiss mouse 3T3 cells up to 120 uM after 3 hrs by Hoechst 33342 staining-based fluorescence microscopy; type: cell-based; conditions: nih3t3, 3 h
Outline: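 Swiss 3T3 mouse fibroblasts kept in RPMI with 10% FCS at 37 °C, 5% CO₂. About 7000 cells per well were exposed to various toxin concentrations for 3 h in fresh serum-free medium. The incubation was stopped with buffered formaldehyde containing Hoechst 33342, and apoptosis was scored by fluorescence and DIC microscopy. Mean ± SEM of three experiments.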

[3] = Lipophilicity, logD at pH 7.4; type: physicochemical; conditions: buffer; outline: as §1
[4] = target: Serine/threonine-protein phosphatase 2A catalytic subunit alpha isoform (Oryctolagus cuniculus) (UniProt P67777); assay: Displacement of [125]MC-YR from rabbit skeletal muscle protein phosphatase 2A after 1 hr; type: tissue-based; conditions: Muscle tissue
[5] = test system: Hepatocyte; assay: Cytotoxicity against Wistar rat hepatocytes harboring transporter Oatp1b2 assessed as appearance of polarized cell blebbing at 60 nM after 90 mins by differential interference contrast microscopy; type: ADME, cell-based; conditions: 1.5 h, 0.06 µM
[6] = test system: NIH3T3; assay: Induction of apoptosis in Swiss mouse 3T3 cells assessed as appearance of apoptotic morphology at 100 uM injected directly into intact cells after 3 hrs by Hoechst 33342 staining-based fluorescence microscopy in presence of esterase; type: cell-based; conditions: nih3t3, 3 h
[7] = Stability assessed as formation of nodularin-R by HPLC analysis in presence of pig liver esterase; type: ADME; conditions: isolated protein
[8] = test system: Hepatocyte; assay: Cytotoxicity against Wistar rat hepatocytes harboring transporter Oatp1b2 assessed as appearance of polarized cell blebbing at 80 nM after 90 mins by differential interference contrast microscopy; type: ADME, cell-based; conditions: 1.5 h, 0.08 µM
[9] = test system: Hepatocyte; assay: Cytotoxicity against Wistar rat hepatocytes harboring transporter Oatp1b2 assessed as appearance of polarized cell blebbing at 4 uM after 90 mins by differential interference contrast microscopy; type: ADME, cell-based; conditions: 1.5 h
[10] = test system: Hepatocyte; assay: Cytotoxicity against Wistar rat hepatocytes harboring transporter Oatp1b2 assessed as appearance of polarized cell blebbing at 0.2 uM after 90 mins by differential interference contrast microscopy; type: ADME, cell-based; conditions: 1.5 h

Chain of Serine/threonine-protein phosphatase 2A catalytic subunit alpha isoform (Oryctolagus cuniculus) (P67777 whole entry, canonical isoform): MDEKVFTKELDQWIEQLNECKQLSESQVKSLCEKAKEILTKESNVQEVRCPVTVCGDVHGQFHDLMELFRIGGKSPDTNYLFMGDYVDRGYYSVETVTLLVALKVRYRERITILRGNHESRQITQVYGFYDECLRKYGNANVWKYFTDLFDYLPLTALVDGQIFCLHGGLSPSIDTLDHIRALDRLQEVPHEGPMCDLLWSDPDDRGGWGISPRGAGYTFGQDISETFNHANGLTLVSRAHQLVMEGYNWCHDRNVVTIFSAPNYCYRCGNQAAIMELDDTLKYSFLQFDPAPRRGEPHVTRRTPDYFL

SMILES	logD [1]	Activity [2] [%]	logD ([3]; read-out: logD)	Activity [4]	Activity [5]	Activity [6]	Stability [7]	Activity [8]	Activity [9]	logD [3]	Activity [10]
C=C1C(=O)N[C@H](C)C(=O)N[C@@H](CC(C)C)C(=O)C[C@@H](C(=O)O)[C@H](C)C(=O)N[C@@H](C)C(=O)N[C@@H](/C=C/C(C)=C/[C@H](C)[C@H](Cc2ccccc2)OC)[C@H](C)C(=O)N[C@@H](C(=O)O)CCC(=O)N1C [MICROCYSTIN-LA] ([NMeDha][dA][X1]A[Adda][dE]-OH; lactam N-6)	0.3										
C/C=C1/NC(=O)CC[C@H](C(=O)OCOC(C)=O)NC(=O)[C@@H](C)[C@H](/C=C/C(C)=C/[C@H](C)[C@H](Cc2ccccc2)OC)NC(=O)[C@H](CCCNC(=N)N)NC(=O)[C@@H](C)[C@H](C(=O)OCOC(C)=O)NC1=O	0.4	< 20	-2	inactive	Toxic	Toxic	Unstable				
C/C=C1/NC(=O)CC[C@H](C(=O)OCOC(=O)CC)NC(=O)[C@@H](C)[C@H](/C=C/C(C)=C/[C@H](C)[C@H](Cc2ccccc2)OC)NC(=O)[C@H](CCCNC(=N)N)NC(=O)[C@@H](C)[C@H](C(=O)OCOC(=O)CC)NC1=O	1.6	< 20	-0.7		Toxic	Toxic	Unstable				
C/C=C1/C(=O)N[C@@H](C(=O)O)[C@H](C)C(=O)N[C@@H](CCCNC(=N)N)C(=O)N[C@@H](/C=C/C(C)=C/[C@H](C)[C@H](Cc2ccccc2)OC)[C@H](C)C(=O)N[C@@H](C(=O)O)CCC(=O)N1C [NODULARIN]	-3.1					Toxic		Toxic			
C/C=C1/NC(=O)CC[C@H](C(=O)O)NC(=O)[C@@H](C)[C@H](/C=C/C(C)=C/[C@H](C)[C@H](Cc2ccccc2)OC)NC(=O)[C@H](CCC/N=C2/N=C(c3ccccc3)C(O)N2)NC(=O)[C@@H](C)[C@H](C(=O)O)NC1=O (some centres undefined)	-1.4	< 20				Toxic			Toxic	-4.8	
C=C1C(=O)N[C@H](C)C(=O)N[C@@H](CC(C)C)C(=O)N[C@@H](C(=O)O)[C@H](C)C(=O)N[C@@H](CCCNC(=N)N)C(=O)N[C@@H](/C=C/C(C)=C/[C@H](C)[C@H](Cc2ccccc2)OC)[C@H](C)C(=O)N[C@@H](C(=O)O)CCC(=O)N1C [MICROCYSTIN-LR] (R[Adda][d(γGlu)][NMeDha][dA]L[dAsp(3S-Me)]-OH; lactam N-7)						Toxic					Toxic
